From ChEMBL document CHEMBL4725350, “2-Oxaadamant-1-yl Ureas as Soluble Epoxide Hydrolase Inhibitors: In Vivo Evaluation in a Murine Model of Acute Pancreatitis” (J Med Chem, 2020) come the findings set out here.

≈ marks a conversion by molar mass, not a printed value. Calls of active or inactive are those of the source. No cut-off for these calls is given here.

One series is described as follows: physchem. Conditions: 1% DMSO/99% PBS buffer solution.
Series [1] can be described thus: Stability in mouse liver microsomes assessed as parent compound remaining measured after 60 mins in presence of NADPH by LC-MS/MS analysis. The series is classed as ADME, Microsome. Conditions: read-out: Stabilty. An outline of the steps: (§1)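 Compound is incubated at 37 °C with human, mouse or rat liver microsomes in 50 mM phosphate buffer pH 7.4. […] Samples at 0–60 min are quenched into acetonitrile; percent parent remaining at 60 min is reported. Testosterone is the positive control.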
For orientation: Liver microsomes are a subcellular fraction often used to study metabolism.

For series [2], the system named is AR-42J cell line. Description: Protection against cerulein-induced pancreatic damage in rat AR42J cells assessed as reduction in TNF-alpha mRNA level at 60 uM preincubated for 1 hr followed by cerulein addition and measured after 8 hrs by Trisure-reagent based RT-PCR analysis. It is filed as functional, cell-based. Particulars: time 9.0 hrs. An outline of the steps:
(§2)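 Rat pancreatic acinar AR42J cells are exposed to 10 nM cerulein with or without inhibitor co-incubation at 60 μM. IL-6, TNF-α, CHOP and TRB3 mRNA levels are measured and compared with control and cerulein-only cells. Mean ± SEM, n = 5 per group.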

For series [3], the system named is AR-42J cell line. Put plainly: Protection against cerulein-induced pancreatic damage in rat AR42J cells assessed as reduction in IL-6 mRNA level at 60 uM preincubated for 1 hr followed by cerulein addition and measured after 8 hrs by Trisure-reagent based RT-PCR analysis. Particulars: time 9.0 hrs. It is filed as functional, cell-based. A digest of the protocol:
as §2

Series [4] has as its target T1, Bifunctional epoxide hydrolase 2 (Mus musculus, UniProt P34914).
T1 sequence (P34914 whole entry): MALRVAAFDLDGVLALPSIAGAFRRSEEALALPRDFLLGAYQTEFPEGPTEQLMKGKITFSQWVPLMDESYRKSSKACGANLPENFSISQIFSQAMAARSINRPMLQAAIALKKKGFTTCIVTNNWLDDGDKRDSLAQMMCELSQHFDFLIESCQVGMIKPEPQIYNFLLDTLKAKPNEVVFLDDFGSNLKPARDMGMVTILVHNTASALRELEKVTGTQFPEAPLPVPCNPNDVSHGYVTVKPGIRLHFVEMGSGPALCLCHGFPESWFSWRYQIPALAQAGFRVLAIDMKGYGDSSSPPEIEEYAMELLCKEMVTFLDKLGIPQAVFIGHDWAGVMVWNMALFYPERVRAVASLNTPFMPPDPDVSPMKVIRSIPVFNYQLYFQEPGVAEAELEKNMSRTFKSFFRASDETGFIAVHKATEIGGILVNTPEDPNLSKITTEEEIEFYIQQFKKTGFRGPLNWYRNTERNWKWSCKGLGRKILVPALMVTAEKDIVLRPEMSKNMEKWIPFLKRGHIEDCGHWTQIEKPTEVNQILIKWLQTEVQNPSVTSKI
Description: Inhibition of recombinant mouse soluble epoxide hydrolase using CMNPC as substrate preincubated for 5 mins followed by substrate addition and measured at 30 secs interval for 10 mins by fluorescence assay. An outline of the steps: (§3)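 Purified recombinant enzyme was preincubated with inhibitor (0.4–100,000 nM final) for 5 min at 30 °C in 100 mM sodium phosphate, pH 7.4, with 0.1 mg/mL BSA and 1% DMSO. CMNPC was added at 5 μM final. 6-Methoxynaphthaldehyde fluorescence (ex 330/em 465 nm) was read every 30 s for 10 min. IC50 values are averages of three replicates.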

Series [5] relates to AR-42J cell line. Put plainly: Protection against cerulein-induced pancreatic damage in rat AR42J cells assessed as reduction in CHOP mRNA level at 60 uM preincubated for 1 hr followed by cerulein addition and measured after 8 hrs by Trisure-reagent based RT-PCR analysis. The series is classed as functional, cell-based. Conditions: time 9.0 hrs. An outline of the steps:
as §2

Series [6] can be described thus: Stability in rat liver microsomes assessed as parent compound remaining measured after 60 mins in presence of NADPH by LC-MS/MS analysis. The series is classed as ADME, Microsome. Particulars: read-out: Stabilty. A digest of the protocol: as §1
Series [7] in a line: Cytotoxicity against human PBMC assessed as reduction in cell viability measured after 72 hrs by ATPlite assay. Conditions: read-out: LC50 (the source's name).
Series [8] concerns AR-42J cell line. Put plainly: Protection against cerulein-induced pancreatic damage in rat AR42J cells assessed as reduction in TRB3 mRNA level at 60 uM preincubated for 1 hr followed by cerulein addition and measured after 8 hrs by Trisure-reagent based RT-PCR analysis. It is filed as functional, cell-based. Particulars: time 9.0 hrs. An outline of the steps: as §2
Series [9] in a line: Stability in human liver microsomes assessed as parent compound remaining measured after 60 mins in presence of NADPH by LC-MS/MS analysis. It is filed as ADME, Microsome. Conditions: read-out: Stabilty. An outline of the steps: as §1
In another series the test system is THLE-2. Put plainly: Cytotoxicity against human THLE-2 cells assessed as reduction in cell viability measured after 72 hrs by ATPlite assay. The series is classed as cell-based. Conditions: thle-2, 72 h, read-out: LC50 (the source's name). An outline of the steps:
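THLE-2 cells were grown in BEGM with 0.7 μg/mL phosphoethanolamine, 0.5 ng/mL EGF and 10% FBS, plated at 10,000 cells/well and left to adhere for 24 h. Cells were exposed to 0–100 μM final (1% DMSO) for 72 h at 37 °C, 5% CO2.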
Background: Cellular ATP, detected with luciferase, serves as a proxy for viable cell number.

The target in series [10] is T2, Bifunctional epoxide hydrolase 2 (Rattus norvegicus, UniProt P80299).
T2 sequence (P80299 whole entry): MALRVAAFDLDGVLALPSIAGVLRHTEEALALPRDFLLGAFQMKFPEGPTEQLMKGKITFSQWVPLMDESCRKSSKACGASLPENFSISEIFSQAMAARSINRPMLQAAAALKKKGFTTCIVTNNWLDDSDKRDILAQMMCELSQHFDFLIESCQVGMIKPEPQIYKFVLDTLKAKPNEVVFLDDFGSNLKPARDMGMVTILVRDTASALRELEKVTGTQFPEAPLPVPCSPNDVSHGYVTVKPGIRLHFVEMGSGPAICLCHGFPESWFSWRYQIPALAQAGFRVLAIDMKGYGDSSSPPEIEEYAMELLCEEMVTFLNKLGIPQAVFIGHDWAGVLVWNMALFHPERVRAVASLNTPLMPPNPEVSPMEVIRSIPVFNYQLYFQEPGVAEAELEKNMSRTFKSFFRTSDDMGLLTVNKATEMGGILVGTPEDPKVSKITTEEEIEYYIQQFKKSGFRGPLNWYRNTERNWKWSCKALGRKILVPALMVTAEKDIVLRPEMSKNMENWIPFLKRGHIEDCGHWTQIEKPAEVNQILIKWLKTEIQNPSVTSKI
Put plainly: Inhibition of recombinant rat soluble epoxide hydrolase using CMNPC as substrate preincubated for 5 mins followed by substrate addition and measured at 30 secs interval for 10 mins by fluorescence assay. An outline of the steps:
as §3

The target in series [11] is Voltage-gated inwardly rectifying potassium channel KCNH2 (Homo sapiens, UniProt Q12809). Put plainly: Inhibition of human ERG at 10 uM.
The nature of series [12]: Half life in CD-1 mouse at 1 mg/kg, ip measured up to 24 hrs by LC-MS analysis. The series is classed as ADME, organism-based. Particulars: in vivo. An outline of the steps:
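Single dose, 1 mg/kg, given to mice intravenously or intraperitoneally. Parameters are taken from the plasma concentration–time profile: T1/2, Tmax, Cmax, C0 (iv only), AUClast, AUCINF_obs, Vz and Cl. Bioavailability is derived from ip versus iv exposure.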

Sequence of Voltage-gated inwardly rectifying potassium channel KCNH2 (Q12809 whole entry): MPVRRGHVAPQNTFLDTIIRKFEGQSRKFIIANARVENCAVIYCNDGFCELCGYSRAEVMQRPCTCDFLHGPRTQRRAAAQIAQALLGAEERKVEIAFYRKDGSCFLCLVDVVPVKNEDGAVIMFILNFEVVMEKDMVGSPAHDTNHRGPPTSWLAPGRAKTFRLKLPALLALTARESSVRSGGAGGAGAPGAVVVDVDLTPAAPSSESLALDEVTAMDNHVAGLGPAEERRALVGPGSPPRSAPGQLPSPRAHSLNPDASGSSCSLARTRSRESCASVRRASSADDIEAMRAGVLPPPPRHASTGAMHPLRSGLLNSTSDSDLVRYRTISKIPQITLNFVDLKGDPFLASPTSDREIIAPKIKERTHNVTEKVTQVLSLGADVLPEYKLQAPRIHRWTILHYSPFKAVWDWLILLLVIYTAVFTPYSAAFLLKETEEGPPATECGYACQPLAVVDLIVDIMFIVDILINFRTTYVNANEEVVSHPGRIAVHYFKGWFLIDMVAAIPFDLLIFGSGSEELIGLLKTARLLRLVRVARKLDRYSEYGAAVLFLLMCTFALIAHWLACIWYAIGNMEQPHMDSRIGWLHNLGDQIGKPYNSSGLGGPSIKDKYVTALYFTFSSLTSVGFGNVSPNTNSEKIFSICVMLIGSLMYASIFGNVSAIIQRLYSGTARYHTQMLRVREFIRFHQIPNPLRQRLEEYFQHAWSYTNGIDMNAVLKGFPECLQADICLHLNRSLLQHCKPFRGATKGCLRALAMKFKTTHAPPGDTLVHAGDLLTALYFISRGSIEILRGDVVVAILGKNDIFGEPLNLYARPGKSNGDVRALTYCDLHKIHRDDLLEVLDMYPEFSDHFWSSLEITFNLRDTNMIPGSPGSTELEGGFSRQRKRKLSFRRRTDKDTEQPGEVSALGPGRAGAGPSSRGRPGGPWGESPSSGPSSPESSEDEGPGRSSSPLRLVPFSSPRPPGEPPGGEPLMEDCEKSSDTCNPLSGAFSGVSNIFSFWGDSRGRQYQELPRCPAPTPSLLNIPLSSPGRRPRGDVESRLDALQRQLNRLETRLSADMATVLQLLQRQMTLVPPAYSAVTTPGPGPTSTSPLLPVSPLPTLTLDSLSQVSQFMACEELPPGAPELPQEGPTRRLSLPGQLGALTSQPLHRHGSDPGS

In the case of `CC(=O)N1CCC(NC(=O)NC23CC4CC(CC(C4)O2)C3)CC1`, the solubility (kinetic) at 2 h in “physchem” was determined as 59 µM (≈ 19 µg/mL). For the same compound, the remaining at 1 h was found to be 80.5% in [1], 85.1% in [6] and 88.8% in series [9]. The outcome in the series on AR-42J cell line [2], in the series on AR-42J cell line [3], with AR-42J cell line [5] and in the series with AR-42J cell line [8] was Active. Moreover, the results for the IC50 in series [4] and in series [10] were 0.0923 µM and 0.0033 µM, respectively. The CC50 in series [7] is greater than 20 µM; with THLE-2, greater than 100 µM. In series [11], the “inhibition (INH)” value is on record as “Not Active”.
Take `CC(C)S(=O)(=O)N1CCC(NC(=O)NC23CC4CC(CC(C4)O2)C3)CC1`: the solubility (kinetic) at 2 h in the series “physchem” stood at 34 µM (≈ 13.1 µg/mL). Also, the remaining at 1 h in series [1] stood at 63.9%; in series [6], 63.9%; in [9] it was 72.7%. The result in the series on AR-42J cell line [2], in the series on AR-42J cell line [3], in the series with AR-42J cell line [5] and with AR-42J cell line [8] was Active. Moreover, the IC50 in series [4] was determined as 0.0791 µM; in [10] it was 0.0019 µM. In addition, the CC50 was greater than 20 µM in series [7] and greater than 100 µM with THLE-2. Besides, the “inhibition (INH)” value in series [11] is reported as “Not Active”. The t1/2 in [12] worked out at 3.02 h.

Broadly, the solubility (kinetic) is solubility judged after dilution from a stock solution rather than from solid. What is called IC50 is the midpoint of a concentration-inhibition curve.
